The values below come from ChEMBL document CHEMBL1125201, “C-glycosidic analogues of lipid A and lipid X: synthesis and biological activities” (J Med Chem, 1991).

One series concerns Mus musculus. Kind of series: Survival rate of the nonspecific resistance against Pseudomonas aeruginosa infection after intraperitoneal administration in ten mice. It counts as functional. Further details: unit: surviving mice (of 10). Put shortly:
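Compound (12.5 mg/kg, single dose) given ip to myelosuppressed mice on day -1, then iv infection with P. aeruginosa (Δ12) on day 0 at an LD35 inoculum; 10 mice per group; survival counted after 4-day observation; LPS (S. abortus equi) ip control group.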

The next series has as its system Pseudomonas aeruginosa. Kind of series: Compound was evaluated for effective dose required for the nonspecific resistance against Pseudomonas aeruginosa after intraperitoneal administration. Type of series: functional. As to conditions: ip. The procedure, abridged: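 Myelosuppressed mice got the compound ip on day -1 and were infected iv with P. aeruginosa (Δ12) on day 0 at an LD35 inoculum. Survival was scored over 4 days. ED50 was calculated by Probit analysis with confidence limits. Disaccharides were tested as lysine salts.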

Series [1] is described as follows: Compound was evaluated for lethal dose after intravenous administration. It counts as toxicity, organism-based. To be noted: mouse, in vivo. The procedure, abridged: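 Mice (C57BL/6, groups of six) given serial dilutions of compound iv via tail vein in pyrogen-free saline, with galactosamine 400 mg/kg ip given at the same time to sensitize to endotoxin; lethal toxicity recorded as LD50.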

Consider `CCCCCCCCCCC[C@@H](O)CC(=O)N[C@H]1C(CC(=O)O)OC(CO)C(O)C1O` (stereo not given in full), for which the Survival rate with Mus musculus was 0.
In the series on Mus musculus, `CCCCCCCCCCC[C@@H](O)CC(=O)NC1C(OP(=O)(O)O)OC(CO)C(O)C1OC(=O)C[C@H](O)CCCCCCCCCCC` (stereo not given in full) displayed a Survival rate of 0.
On the same count and under the same terms, to `CCCCCCCCCCCCCC(=O)O[C@H](CCCCCCCCCCC)CC(=O)O[C@H]1[C@H](O)[C@H](CO)O[C@@H](CC(=O)O)[C@@H]1NC(=O)C[C@H](O)CCCCCCCCCCC` belongs 2.
Compound `CCCCCCCCCCC[C@@H](O)CC(=O)NC1C(CC(=O)O)OC(COC2OC(CO)C(O)C(OC(=O)C[C@H](O)CCCCCCCCCCC)C2NC(=O)C[C@H](O)CCCCCCCCCCC)C(O)C1OC(=O)C[C@H](O)CCCCCCCCCCC` (stereo not given in full) returned a median effective dose (ED50) in the series on Pseudomonas aeruginosa of 1.5 mg/kg. The Survival rate in the series with Mus musculus is reported as 10. This compound displayed an LD50 in series [1] of about 5.2 mg/kg.
On to `CCCCCCCCCCC[C@@H](O)CC(=O)N[C@H]1C(CC(=O)O)OC(CO)C(O)C1OC(=O)C[C@H](O)CCCCCCCCCCC` (stereo not given in full), for which the Survival rate in the series on Mus musculus was found to be 4.
Turning to `CCCCCCCCCCC[C@@H](O)CC(=O)NC1C(CC(=O)O)OC(CO)C(OC(=O)C[C@H](O)CCCCCCCCCCC)C1OC(=O)C[C@H](O)CCCCCCCCCCC` (stereo not given in full), in the series with Pseudomonas aeruginosa, the ED50 worked out at 1.1 mg/kg. The compound further displayed a Survival rate in the series on Mus musculus of 10. For the same compound, the 50% lethal dose (LD50) in series [1] amounted to 1 mg/kg.
Consider `CCCCCCCCCCC[C@@H](O)CC(=O)NC1C(OCC2OC(CC(=O)O)C(NC(C)=O)C(OC(=O)C[C@H](O)CCCCCCCCCCC)C2O)OC(CO)C(O)C1OC(=O)C[C@H](O)CCCCCCCCCCC` (stereo not given in full), for which, in the series with Mus musculus, the Survival rate is recorded as 7.
Turning to `CCCCCCCCCCC[C@@H](O)CC(=O)NC1C(OP(=O)(O)O)OC(CO)C(OC(=O)C[C@H](O)CCCCCCCCCCC)C1OC(=O)C[C@H](O)CCCCCCCCCCC` (stereo not given in full), the ED50 in the series with Pseudomonas aeruginosa worked out at 1.1 mg/kg. For the same compound, the Survival rate with Mus musculus is 10. The median lethal dose (LD50) in series [1] is 0.8 mg/kg.
With `CCCCCCCCCCC[C@@H](O)CC(=O)OC1C(O)C(CO)OC(CC(=O)O)[C@@H]1NC(C)=O` (stereo not given in full), in the series on Mus musculus, the Survival rate was 1.
Compound `CCCCCCCCCCCCCC(=O)O[C@H](CCCCCCCCCCC)CC(=O)O[C@H]1[C@H](O)[C@H](CO)O[C@H](CC(=O)O)[C@@H]1NC(=O)C[C@H](O)CCCCCCCCCCC` (stereo in doubt; 17b) showed a 50% effective dose (ED50) with Pseudomonas aeruginosa of 1.8 mg/kg. Moreover, in the series with Mus musculus, the Survival rate was found to be 9. The LD50 in series [1] amounted to 0.2 mg/kg.
Taken in the same sequence, the figures for `CCCCCCCCCCCCCC(=O)O[C@H](CCCCCCCCCCC)CC(=O)OC1C(O)C(CO)OC(OP(=O)(O)O)C1NC(=O)C[C@H](O)CCCCCCCCCCC` (stereo not given in full) were 1.7 mg/kg, 9 and 0.3 mg/kg.
As for `CCCCCCCCCCCCCC(=O)O[C@H](CCCCCCCCCCC)CC(=O)O[C@H]1[C@H](O)[C@H](CO)O[C@H](CC(=O)O)[C@@H]1NC(=O)C[C@H](O)CCCCCCCCCCC` (stereo in doubt; 13a), the Survival rate in the series on Mus musculus amounted to 4.
In the series on Pseudomonas aeruginosa, `CCCCCCCCCCC[C@@H](O)CC(=O)NC1C(OCC2OC(OP(=O)(O)O)C(NC(=O)C[C@H](O)CCCCCCCCCCC)C(OC(=O)C[C@H](O)CCCCCCCCCCC)C2O)OC(CO)C(O)C1OC(=O)C[C@H](O)CCCCCCCCCCC` (stereo not given in full) yielded an ED50 of 3.4 mg/kg. For the same compound, the Survival rate in the series on Mus musculus was 8. The LD50 in series [1] is 3.5 mg/kg.
